# Assay results collected from several papers.
# Each line is one published result; the experiments were not run side by side.
# Target: Dual specificity protein kinase CLK4 (CLK4, Homo sapiens, UniProt Q9HAZ1)
SMILES,test,conditions,endpoint,result
Cn1cnc(Br)c1C1=CN(c2ncnc3[nH]cnc23)CCS1,"enzyme activity, inhibitor, radiometric",2 µM,inhibition,98.8%
CN(c1ccnc(CNc2nc(Nc3ccc4c(c3)CC(=O)N4)ncc2C(F)(F)F)n1)S(C)(=O)=O,"binding, competition with immobilised ligand",1 µM,remaining binding,1.4%
O=C1Nc2ccc(Cl)cc2C1=Cc1cc(Cl)c(O)c(Cl)c1,cell-free assay,0.5 µM,remaining signal,60.7%
COc1cc(-c2cc(-c3ccc(N4CCNCC4)cc3)cnc2C)cc(OC)c1OC,"enzyme activity, inhibitor",1 µM,inhibition,7%
Cc1ccc(C(=O)Nc2ccc(CN3CCN(C)CC3)c(C(F)(F)F)c2)cc1C#Cc1cnc2cccnn12,"enzyme activity, inhibitor",23.5 nM,remaining activity,54%
CC(C)(C)c1nc(-c2cccc(NS(=O)(=O)c3c(F)cccc3F)c2F)c(-c2ccnc(N)n2)s1,"enzyme activity, inhibitor, radiometric",1 µM,remaining activity,74%
Cc1ccc(NC(=O)c2ccc(C)c(C(F)(F)F)c2)cc1C#Cc1nn(C2CCC(O)CC2)c2ncnc(N)c12 (stereo not drawn),cell-free assay,10 µM,remaining signal,58%
O=C(Nc1cccnn1)N1CCC(=Cc2cccc(Oc3ccc(C(F)(F)F)cn3)c2)CC1,"cell-free assay, competition with immobilised ligand",1 µM,remaining binding,70%
CNC(=O)c1cc(Oc2ccc(NC(=O)Nc3ccc(Cl)c(C(F)(F)F)c3)cc2)ccn1,cell-free assay,0.5 µM,remaining signal,95.2%
COc1cc(Cl)c(C(=O)N[C@@H](CN[C@H]2CC[C@@H](N)CC2)Cc2ccc(C#N)cc2)cc1-c1ccc(CN[C@H](C)c2ccc(C)cc2)o1,"enzyme activity, inhibitor",1 µM,remaining activity,103%
Oc1ccc(-c2nc(-c3ccncc3)c(-c3ccc(F)cc3)[nH]2)cc1,cell-free assay,0.5 µM,remaining signal,106%
Cn1cncc1C1=CN(c2ncnc3[nH]cnc23)CCS1,"enzyme activity, inhibitor, radiometric",2 µM,inhibition,84.7%
C[C@@H]1CN(c2cc(-c3nn(C)c4ccc(OC5(C)CC5)cc34)ncn2)C[C@H](C)O1,"cell-free assay, competition with immobilised ligand",1 µM,remaining binding,100%
CCN(CC)CCNC(=O)c1c(C)[nH]c(/C=C2\C(=O)Nc3ccc(F)cc32)c1C,cell-free assay,0.5 µM,remaining signal,26.3%
FC(F)(F)c1ccc2c(c1)nc(-c1cccnc1)n2C1CC1,"cell-free assay, competition with immobilised ligand",1 µM,remaining binding,100%
O=C1NC(=O)c2cc(Nc3ccc(F)cc3)c(Nc3ccc(F)cc3)cc21,cell-free assay,0.5 µM,remaining signal,88.6%
Nc1ncnc2occ(-c3ccc(NC(=O)Nc4cc(C(F)(F)F)ccc4F)cc3)c12,"cell-free assay, inhibitor",20 µM,remaining signal,5.8%
COc1cccc(CNC(=O)c2nc3scc(COCc4ccc(C(=O)O)cc4)c3c(=O)[nH]2)c1,"cell-free assay, competition with immobilised ligand",1 µM,remaining binding,94.4%
CS(=O)(=O)Nc1cccc(-c2csc(NC(=O)CSc3nc4nccnc4c(=O)n3CCc3ccccc3)n2)c1,"enzyme activity, inhibitor",10 µM,inhibition,14%
CS(=O)(=O)N1CCCC(NC(=O)[C@H](CCC2CCCCC2)NC(=O)c2ccc(CNc3ncnc4c3nnn4-c3ccccc3)cc2)C1 (stereo partly drawn),"cell-free assay, competition with immobilised ligand",0.1 µM,remaining binding,85%
Cc1sc(C(=O)NC2COC2)cc1-n1cc(NC(=O)Nc2c(F)cccc2Cl)cn1,"enzyme activity, inhibitor",10 µM,remaining activity,102%
